ChEMBL document CHEMBL1148253, “Structure-activity requirements for the antiproliferative effect of troglitazone derivatives mediated by depletion of intracellular calcium” (Bioorg Med Chem Lett, 2004)
Active and inactive are the calls of the source. No cut-off for these calls is given here.

What was measured:
PC-12 [1] = assay: Tested for the intracellular Ca+2 release in PC12 cells; - = No release; type: functional, cell-based; details: Rattus norvegicus
Outline: (§1)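 Fluo-4-loaded cells treated with drug at 80 μM for 10 min and monitored for Ca2+ release from intracellular stores. Clotrimazole is the positive control. Scored +, ± or −.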

PC-12 [2] = assay: Concentration required for 50% inhibition of cell proliferation in PC12 cells using sulforhodamine B assay; type: functional, cell-based; details: Rattus norvegicus
Outline: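 Sulforhodamine B proliferation assay; cells exposed to drug for 5 days across 0.5 to 100 μM. IC50 is the concentration giving 50% inhibition of proliferation.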

PC-12 [3] = assay: Phosphorylation of eukaryotic initiation factor 2 alpha (eIF2alpha) in PC12 cells, +/- = Insignificant phosphorylation; type: functional, cell-based; details: Rattus norvegicus
Outline: (§2)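 Cells treated with drug at 15 μM for 2 h. Extracts western blotted with anti-phospho-Ser51 eIF2α antibody. Tro is the positive control and DMSO the negative control. Scored +, ± or −.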

[4] = Partition coefficient (logP); type: physicochemical; details: octanol/water
PC-12 [5] = assay: Phosphorylation of eukaryotic initiation factor 2 alpha (eIF2alpha) in PC12 cells, - = No phosphorylation; type: functional, cell-based; details: Rattus norvegicus; outline: as §2
PC-12 [6] = assay: Tested for the intracellular Ca+2 release in PC12 cells; + = Release; type: functional, cell-based; details: Rattus norvegicus; outline: as §1
PC-12 [7] = assay: Phosphorylation of eukaryotic initiation factor 2 alpha (eIF2alpha) in PC12 cells, + = Phosphorylation; type: functional, cell-based; details: Rattus norvegicus; outline: as §2
PC-12 [8] = assay: Tested for the intracellular Ca+2 release in PC12 cells; +/- = Insignificant release; type: functional, cell-based; details: Rattus norvegicus; outline: as §1

logP ([4]; read-out: logP)	logP [4]	Structure (SMILES)	Activity (PC-12 [1])	IC50 (PC-12 [2]) [µM]	Activity (PC-12 [3])	Activity (PC-12 [5])	Activity (PC-12 [6])	Activity (PC-12 [7])	Activity (PC-12 [8])
2.43	–	CCOc1ccc(CC2SC(=O)NC2=O)cc1 (stereo unspecified)	Not toxic	> 100	+/-	–	–	–	–
1.71	–	O=C1NC(=O)/C(=C/c2ccccc2)S1	Not toxic	> 100	–	Not toxic	–	–	–
3.09	–	CC(C)COc1ccc(/C=C2\SC(=O)NC2=O)cc1	Not toxic	16	+/-	–	–	–	–
3.4	–	O=C1NC(=O)/C(=C/c2ccc(OCc3ccccc3)cc2)S1	–	–	–	–	–	–	–
3.49	–	CCC(C)(C)Oc1ccc(/C=C2\SC(=O)NC2=O)cc1	–	15	–	–	Phosphorylation	Phosphorylation	–
2.16	–	CCOc1ccc(/C=C2\SC(=O)NC2=O)cc1	Not toxic	27	+/-	–	–	–	–
–	–	O=C1N=C(O)S/C1=C\c1ccc(OCC2CCCC2)cc1	–	10	–	–	Phosphorylation	Phosphorylation	–
2.54	–	O=C1NC(=O)/C(=C/c2ccc(OCC3CCC3)cc2)S1	–	13	–	–	Phosphorylation	Phosphorylation	–
1.05	–	O=C1NC(=O)/C(=C/c2ccc(O)cc2)S1	Not toxic	20	–	Not toxic	–	–	–
2.81	–	O=C1NC(=O)C(Cc2ccc(OCC3CCC3)cc2)S1 (stereo unspecified)	–	> 100	–	Not toxic	Release	–	–
–	5.07	CC1(COc2ccc(CC3SC(=O)NC3=O)cc2)CCCCC1 (stereo unspecified) [CIGLITAZONE]	–	20	–	–	Active	Active	–
5.31	–	Cc1c(C)c2c(c(C)c1O)CCC(C)(COc1ccc(/C=C3/SC(=O)NC3=O)cc1)O2 (stereo unspecified)	–	5	–	–	Phosphorylation	Phosphorylation	–
2.29	–	O=C1NC(=O)C(Cc2ccc(OCC3CCCCO3)cc2)S1 (stereo unspecified)	Not toxic	> 100	–	Not toxic	–	–	–
3.67	–	O=C1NC(=O)C(Cc2ccc(OCc3ccccc3)cc2)S1 (stereo unspecified)	Not toxic	> 100	–	Not toxic	–	–	–
3.66	–	O=C1N=C(O)S/C1=C\c1ccc(OCC2CCCCC2)cc1	–	14	–	–	Phosphorylation	Phosphorylation	–
3.76	–	CCC(C)(C)Oc1ccc(CC2SC(=O)NC2=O)cc1 (stereo unspecified)	–	23	–	–	Phosphorylation	Phosphorylation	–

logP ([4]; read-out: logP)	logP [4]	Structure (SMILES)	Activity (PC-12 [1])	IC50 (PC-12 [2]) [µM]	Activity (PC-12 [3])	Activity (PC-12 [5])	Activity (PC-12 [6])	Activity (PC-12 [7])	Activity (PC-12 [8])
3.36	–	CC(C)COc1ccc(CC2SC(=O)NC2=O)cc1 (stereo unspecified)	–	25	–	Not toxic	Release	–	–
3.21	–	O=C1NC(=O)/C(=C/c2ccc(OCC3CCCC3)cc2)S1	–	–	–	–	–	–	–
2.96	–	CCCOc1ccc(CC2SC(=O)NC2=O)cc1 (stereo unspecified)	Not toxic	45	+/-	–	–	–	–
1.32	–	O=C1NC(=O)C(Cc2ccc(O)cc2)S1 (stereo unspecified) [GLITAZONE]	Not toxic	> 100	+/-	–	–	–	–
1.99	–	O=C1NC(=O)C(Cc2ccccc2)S1 (stereo unspecified)	Not toxic	> 100	–	Not toxic	–	–	–
1.91	–	COc1ccc(CC2SC(=O)NC2=O)cc1 (stereo unspecified)	Not toxic	> 100	–	Not toxic	–	–	–
1.99	–	O=C1NC(=O)/C(=C/c2ccc(OCC3CC3)cc2)S1	Not toxic	23	+/-	–	–	–	–
2.02	–	O=C1N=C(O)S/C1=C\c1ccc(OCC2CCCCO2)cc1 (stereo unspecified)	–	22	–	–	Phosphorylation	Phosphorylation	–
3.38	–	O=C1NC(=O)C(Cc2ccc(OCC3CCCC3)cc2)S1 (stereo unspecified)	–	25	–	–	Phosphorylation	Phosphorylation	–
2.69	–	CCCOc1ccc(/C=C2\SC(=O)NC2=O)cc1	–	7	+/-	–	–	–	+/-
2.26	–	O=C1NC(=O)C(Cc2ccc(OCC3CC3)cc2)S1 (stereo unspecified)	Not toxic	> 100	–	Not toxic	–	–	–
1.63	–	COc1ccc(/C=C2\SC(=O)NC2=O)cc1	Not toxic	23	–	Not toxic	–	–	–
3.94	–	O=C1NC(=O)C(Cc2ccc(OCC3CCCCC3)cc2)S1 (stereo unspecified)	–	26	+/-	–	Release	–	–
–	–	O=C1N=C(O)S/C1=C\c1ccc(OCc2ccccc2)cc1	Not toxic	15	–	Not toxic	–	–	–
4.46	–	Cc1c(C)c2c(c(C)c1O)CCC(C)(COc1ccc(CC3SC(=O)NC3=O)cc1)O2 (stereo unspecified) [TROGLITAZONE]	–	15	–	–	Active	Active	–
